# From PubChem BioAssay
# HDAC3 inh: HDAC3 deacetylase inhibitors, primary screen, biochemical, fluorescence, cell-free homogeneous; Histone deacetylase 3 (Homo sapiens), O15379; recombinant HDAC3, fluorogenic peptide/trypsin coupled; inhibition, % at 8.3 µM; actives 0.15% (n = 320,000); AID 2718, 2010; in the data active = inhibition above about 26%, passing the limit was not always enough; inconclusive = no clear call, values can overlap the other calls
# PfM18AAP inh-1: PfM18AAP inhibitors, malaria aminopeptidase, primary screen, biochemical, QFRET, recombinant enzyme | M18 aspartyl aminopeptidase (Plasmodium falciparum 3D7) | H-Glu-NHMec fluorogenic cleavage | inhibition, % at 7.35 µM | actives 1.2% (n = 290,000) | AID 1822, 2009;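 active = inhibition above the campaign mean inhibition over all tested compounds plus 3 SD, cut at about 28% in these data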
# UCH37 DUB inh: inhibitors of human UCH37 deubiquitinase, primary screen, biochemical, Ub-AMC cleavage, fluorescence. actives 0.33% (n = 330,000). purified proteasome/UCH37. Ubiquitin carboxyl-terminal hydrolase isozyme L5 (Homo sapiens), Q9Y5K5. inhibition, % (concentration not given with the values);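 active = mean inhibition over replicate wells above about 20%, limit read from the data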
#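 Assay system: Proteasome-bound UCH37. Buffer or medium: pH 7.4 Tris-HCl (50 mM) with ovalbumin, ATP-MgCl2, DTT. Incubation: 30 min preincubation with enzyme, 25 min cleavage at room temperature. Measured by: fluorescence, ex 355 nm, em 460 nm. Read-out basis: percent inhibition. Control set: wells without proteasome as full block, compound-free enzyme plus substrate as uninhibited.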
# Rtt109 Vps75: inhibitors of C. albicans Rtt109/Vps75 HAT, primary screen, biochemical, ThioGlo CoA-SH fluorescence, plate reader. Histone acetyltransferase RTT109 (Candida albicans (strain SC5314 / ATCC MYA-2876)), …. purified Rtt109/Vps75, 4 h. inhibition, % at 34.9 µM. actives 0.16% (n = 330,000). AID 540336, 2011;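 active = inhibition of at least 50% in every replicate; inconclusive = best replicate reaches 50% inhibition but some replicates fall short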
# Target sequence (Q5AAJ8 whole entry, looked up): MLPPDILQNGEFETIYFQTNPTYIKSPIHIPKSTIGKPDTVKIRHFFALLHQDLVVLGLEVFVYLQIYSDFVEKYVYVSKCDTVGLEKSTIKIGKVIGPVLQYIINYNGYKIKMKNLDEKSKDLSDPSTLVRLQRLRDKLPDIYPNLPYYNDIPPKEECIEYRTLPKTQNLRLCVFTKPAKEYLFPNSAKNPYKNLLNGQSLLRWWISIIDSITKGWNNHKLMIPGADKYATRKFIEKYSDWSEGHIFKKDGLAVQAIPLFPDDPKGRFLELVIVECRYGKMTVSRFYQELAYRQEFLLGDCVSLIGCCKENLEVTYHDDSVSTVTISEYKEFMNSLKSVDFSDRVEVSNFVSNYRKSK
# FAS-TE inh: FAS thioesterase domain inhibitors, primary screen, biochemical, fluorescence intensity, uHTS. AID 602261, 2012. recombinant FAS-TE, OMFH fluorogenic substrate, fluorescence endpoint. actives 0.67% (n = 360,000). Fatty acid synthase (Homo sapiens), P49327. inhibition, % at 15 µM;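 active = compounds whose normalised, plate-corrected inhibition of enzyme fluorescence in the single-dose primary screen is 50% or more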
# ALR inh: inhibitors of human ALR sulfhydryl oxidase, primary screen, biochemical, H2O2 detection, HRP-luminol luminescence, single point; FAD-linked sulfhydryl oxidase ALR (Homo sapiens), P55789; purified ALR, DTT oxidation; inhibition, % (concentration not given with the values); actives 3.8% (n = 290,000); AID 485317, 2010;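 active = mean replicate inhibition above about 79%, with every replicate also reaching it, limit read from the data; inconclusive = only one of the two criteria met; inactive = mean below limit and not every replicate reaching it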
# PfM18AAP inh-2: PfM18AAP inhibitors, malaria aminopeptidase, confirmation, biochemical, QFRET, recombinant enzyme, triplicate; shares compounds with PfM18AAP inh-1; H-Glu-NHMec fluorogenic cleavage; inhibition, % at 7.35 µM; actives 28% (n = 2,400);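 active = mean inhibition over replicate wells above the hit cutoff set for the earlier primary screen, cut at about 29% in these data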
# CTSL1 confirm: cathepsin L1 inhibitors, retest, confirmation, counter-screen for PFM18AAP inhibitor project, biochemical, QFRET, triplicate; 2,400 tested, under 10 active; purified cathepsin L1, Z-Leu-Arg-MCA fluorescence; AID 2178, 2009; shares compounds with PfM18AAP inh-1; inhibition, % at 5.96 µM;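 active = average inhibition across replicates above the hit cutoff set in the earlier primary screen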
# Target sequence (P07711 whole entry, looked up): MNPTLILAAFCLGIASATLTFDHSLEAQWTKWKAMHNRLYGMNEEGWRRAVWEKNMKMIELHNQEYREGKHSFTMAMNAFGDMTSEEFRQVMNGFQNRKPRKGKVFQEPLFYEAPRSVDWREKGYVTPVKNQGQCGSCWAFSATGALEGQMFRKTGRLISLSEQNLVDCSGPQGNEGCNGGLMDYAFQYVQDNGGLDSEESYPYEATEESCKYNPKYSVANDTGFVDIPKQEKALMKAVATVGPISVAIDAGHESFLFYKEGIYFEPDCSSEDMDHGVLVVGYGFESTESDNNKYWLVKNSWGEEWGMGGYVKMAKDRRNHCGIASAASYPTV
# Numbers stand for hits; i = inactive; ? = inconclusive; nt = no result shown. Rows were chosen to be rich in hits. Some 4.6% of all compounds tested hit in one or more screens of this group.
SMILES,HDAC3 inh,PfM18AAP inh-1,UCH37 DUB inh,Rtt109 Vps75,FAS-TE inh,ALR inh,PfM18AAP inh-2,CTSL1 confirm
Cc1ccc(C=NNC(=O)CNC(=O)c2ccc(S(=O)(=O)N(C)C)cc2)o1,nt,nt,i,nt,nt,nt,nt,nt
CC(=O)C1=C(C)NC(SCc2cccc([N+](=O)[O-])c2)=C(C#N)C1c1ccco1 (stereo unspecified),i,32.2,i,i,i,i,i,i
Nc1c(C(=O)N2CCOCC2)sc2nc(N3CCOCC3)c3c(c12)CCCC3,i,37,i,i,i,i,i,i
Cc1ccccc1N1CCN(Cc2cc3c(cc2[N+](=O)[O-])OCO3)CC1,i,35.1,i,i,i,i,i,i
COc1ccc(NC(=O)NNC(=O)CCc2ccc(O)c(O)c2)cc1OC,i,82,nt,i,i,99,61,i
C/C(=N\NS(=O)(=O)c1ccc(C)c([N+](=O)[O-])c1)c1cc2ccccc2o1,i,i,nt,i,i,nt,nt,nt
S=c1[nH]c(-c2ccccc2)cn1/N=C/c1ccncc1,i,51,nt,i,i,i,43,i
CN1CCN(C(=S)c2ccc(N(C)C)cc2)CC1,i,40,i,i,i,99,i,i
CC(=O)NN=C(C)C1COc2ccccc2O1 (stereo unspecified),nt,nt,i,nt,nt,nt,nt,nt
Cc1cc(C)c2nc(NNC(=O)c3ccc(S(=O)(=O)N4CCCC(C)C4)cc3)sc2c1 (stereo unspecified),i,39,i,i,i,i,i,i
COc1ccc(C=NNC(=S)Nc2cc(C(F)(F)F)ccc2Cl)cc1,nt,nt,i,nt,nt,nt,nt,nt
Nc1nncn1C(=O)c1cc(Br)ccc1Cl,nt,46,i,i,i,nt,48,i
CC(NC(=O)Cc1cccs1)C(c1cccs1)N1CCN(c2ccccc2F)CC1 (stereo unspecified),i,i,i,i,i,i,nt,nt
O=C(NCc1ccccn1)C(=O)N/N=C/c1ccc2c(c1)OCO2,i,37,nt,i,i,i,i,i
Cc1cccc(OCCOc2ccc(C=NNC(=O)Cc3nnc(N)s3)cc2)c1,nt,nt,i,nt,nt,nt,nt,nt
COc1cc(/C=N/N2C(=O)CSC2=S)ccc1O,i,33,nt,i,i,nt,i,i
CC(=NOc1nc(C)cc(C)n1)c1ccc(Br)cc1,nt,nt,i,nt,nt,nt,nt,nt
COc1ccc(-n2cc(-c3ccc(OC)c(OC)c3)[nH]c2=S)cc1,nt,41,nt,i,i,nt,i,i
Cc1cccc(N2C(=O)CCC2=O)c1,i,i,i,i,i,i,nt,nt
COc1cc(C2C(C#N)=C(N)OC3=C2C(=O)CCC3)cc2c1OCO2 (stereo unspecified),i,34.2,i,i,i,nt,i,i
CCOc1ccc(-c2nc(N)ncc2Oc2ccccc2Br)c(O)c1,i,i,i,i,i,i,nt,nt
O=C1/C(=C/c2cccnc2)SC(=S)N1Nc1ccccc1,i,36.8,i,nt,i,92.3,i,i
CCOc1cc(C=NNc2cc(C)nc(-n3nc(C)cc3C)n2)ccc1O,nt,nt,i,nt,nt,nt,nt,nt
COc1cc2ccc(=O)oc2c(O)c1OCC=C(C)C,i,40.1,i,i,i,?,i,i
O=C(CSc1ccccn1)N1CCN(c2ccc(Cl)cc2)CC1,i,32.7,i,i,i,i,i,i
SMILES,HDAC3 inh,PfM18AAP inh-1,UCH37 DUB inh,Rtt109 Vps75,FAS-TE inh,ALR inh,PfM18AAP inh-2,CTSL1 confirm
CCc1nnc(NN=Cc2ccccc2F)n1N,nt,nt,i,nt,nt,nt,nt,nt
O=C(O)CCCC(=O)Nc1ccccc1SCCS(=O)(=O)c1ccc(Cl)cc1,i,35.1,i,i,i,i,i,i
Cc1nc(-c2ccc(C(=O)O)cc2)cs1,i,i,i,nt,i,i,nt,nt
Cc1ccc(S(=O)(=O)N/N=C/c2ccc(O)c(O)c2)cc1[N+](=O)[O-],i,53.7,nt,i,i,99.1,44.7,i
COc1ccc(C=NNC(=O)c2ccccc2)cc1COc1ccccc1,nt,nt,i,nt,nt,nt,nt,nt
CC(=NNS(=O)(=O)c1ccc(C)cc1)c1ccc(C)o1,nt,nt,i,nt,nt,nt,nt,nt
CCCCn1c(O)c(/C=C2\C=Nc3ccccc32)c(=O)[nH]c1=O,i,39.7,nt,i,i,i,i,i
NC(=NO)c1ccccc1-n1cccc1,nt,nt,i,nt,nt,nt,nt,nt
CCOC(=O)c1c(-c2ccc(OC)cc2)csc1N=CN(C)C,nt,nt,i,nt,nt,nt,nt,nt
C/C(=N\NC(=O)c1cccc(N/N=C(\C)c2cc(O)ccc2O)c1)c1cc(O)ccc1O,i,40.3,nt,i,i,?,42.0,i
Cc1cc(=O)[nH]c(SCC(=O)NNC(=O)Cc2ccccc2)n1,i,36,nt,i,i,i,i,i
CCCOc1ccc(C(=O)NNC(=S)NC(=O)c2ccccc2)cc1,i,i,nt,i,i,i,nt,nt
COc1ccc(C=NNC(=O)CN(c2ccc(OC)cc2)S(=O)(=O)c2ccccc2)cc1,nt,nt,i,nt,nt,nt,nt,nt
COC(=O)NN=C(c1ccccc1)C1CCCCC1,nt,nt,i,nt,nt,nt,nt,nt
Oc1ccc(/C=N/Nc2nc(N3CCCC3)nc(N3CCCC3)n2)cc1O,i,54.1,nt,i,i,98.9,28.1,i
O=C(CCS(=O)(=O)c1ccc(Cl)cc1)Nc1ccccc1Br,i,i,i,i,i,i,nt,nt
Oc1ccc(-c2csc(-c3ccccc3)n2)cc1O,i,55,i,i,i,99,60,i
O=C(Nn1cnnc1)C(Sc1ccccc1)c1ccccc1 (stereo unspecified),i,48.2,i,i,i,i,34.1,i
CC(=O)c1sc(-c2ccccc2Cl)nc1C,i,i,i,i,i,nt,nt,nt
Nc1nncn1C(=O)c1cccs1,i,40,i,i,i,i,49,i
CC(=NNC(N)=O)C1CC(Cc2ccccc2)C(=O)O1 (stereo unspecified),nt,nt,i,nt,nt,nt,nt,nt
Clc1ccc2nc(CSc3ncn[nH]3)cn2c1,i,43.2,i,i,i,i,i,i
O=C(CNC(=O)c1ccncc1)NN=Cc1cc(Br)ccc1O,nt,nt,i,nt,nt,nt,nt,nt
Cc1ccc(CSc2nnc(SCC(=O)NN=Cc3ccc(C(=O)O)cc3)s2)cc1,nt,nt,i,nt,nt,nt,nt,nt
